Source: PubChem
TDP2 absorb = blocks human TDP2 phosphodiesterase activity; AID 720702; actives 0.34% (n = 370,000); recombinant TDP2, T5PNP hydrolysis, p-nitrophenol absorbance 415 nm; O95551; inhibition, % at 12.8 µM;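 active means inhibition above the mean of all tested compounds plus 3 SD, set per campaign, cut at about 25% in these data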
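Evaluation: % inhibition relative to enzyme-containing and enzyme-free wells. Material: recombinant human TDP2. Benchmarks: enzyme-free and DMSO wells. Timing: enzyme reaction with compound for 2 h at 37 °C. Compound dosing: 12.8 µM only. Measured by: p-Nitrophenol epi absorbance. Reagent: T5PNP substrate at 5 mM, a TopII-DNA adduct mimic. Replication: single well per compound.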
GSTO1 inh = GSTO1 inhibition, counter-screen for RBBP9 inhibitors | P78417 | recombinant GSTO1, activity-based probe fluorescence polarization | inhibition, % at 5.96 µM | actives 1.1% (n = 300,000) | AID 1974;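 active means inhibition above the campaign mean inhibition plus 3 SD, cut at about 35% in these data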
PRMT1 FP inh = inhibitors of human PRMT1. Q99873. recombinant PRMT1, activity-based probe fluorescence polarization. inhibition, % at 2.79 µM. actives 1.3% (n = 370,000);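 active means inhibition above about 21% made by adding two undisclosed values, limit read from the data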
Apaf1 inhib = inhibitors of human Apaf-1 apoptosome; inhibition, % at 20 µM; actives 0.71% (n = 330,000); reconstituted apoptosome caspase-3 activity, DEVD-Rh110 fluorescence; active means inhibition of at least 40% at 20 µM
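Material: cell-free apoptosome with Apaf-1, procaspase-3 and caspase-9; Buffer or medium: Hepes pH 7.5 with detergent and BSA; Reagent: cytochrome c trigger plus (Z-DEVD)2-Rh110 caspase-3 substrate; Times: compound with Apaf-1, dATP, procaspase-3 30 min, then 50 min reaction, room temperature; Technique: Rh110 fluorescence intensity.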
PAD4 FP inh = inhibitors of human PAD4; Q9UM07; recombinant PAD4, RCA probe fluorescence polarization; inhibition, % at 6.36 µM; actives 0.41% (n = 330,000);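 active means percent inhibition above a cutoff equal to the mean of all tested compounds plus 3 SD, cut at about 15% in these data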
PRMT1 inh conf = PRMT1 (human) inhibition, FP confirmation. shares compounds with PRMT1 FP inh. recombinant His-PRMT1, activity-based probe fluorescence polarization. inhibition, % at 2.79 µM. actives 42% (n = 3,300). AID 687036;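 active means mean inhibition across replicates above the hit cutoff derived for the earlier primary screen, cut at about 22% in these data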
Of the large screens only hits and unclear results are named; the others gave an inactive call (follow-up assays come after a bar, where shown). A selection: hits, their analogues and other compounds. The true share with any hit is near 2.6%.

CN(C)c1ccc(Cn2c(=O)n(Cc3ccc(C(=O)NCC4COC4)cc3)c(=O)c3ccccc32)cc1	none (no result: GSTO1 inh, Apaf1 inhib, PAD4 FP inh)
Cc1cc(=O)oc(C)c1C(=O)O	none
O=C(CSc1nc(-c2ccc(Cl)cc2)[nH]c(=O)n1)Nc1cccc(Cl)c1	PRMT1 FP inh 51 | PRMT1 inh conf inactive
O=C(CN(CCc1ccccc1)S(=O)(=O)c1ccccc1)N1CCOCC1	none (no result: GSTO1 inh, Apaf1 inhib, PAD4 FP inh)
c1csc(-c2nc3ccccc3s2)c1	PRMT1 FP inh 33 | PRMT1 inh conf 34
CC(=O)Nc1ccc(Sc2ncnc3scc(-c4ccccc4)c23)cc1	PRMT1 FP inh 35 | PRMT1 inh conf 37
FC(F)(F)c1ccc(Cl)c(NC(=S)N/N=C/c2ccccc2C(F)(F)F)c1	none
C=CCN=C1NC(c2ccc(F)cc2)C(C(=O)OC)=C(C)N1Cc1ccccc1C(F)(F)F (centres undefined)	none (no result: GSTO1 inh, Apaf1 inhib, PAD4 FP inh)
O=C1CC(Sc2ccc(Cl)cc2)C(=O)N1c1ccc2c(c1)OCCO2 (centres undefined)	PRMT1 FP inh 55 | PRMT1 inh conf 45
CCC1CCC(C(=O)NNC(=O)c2cc(-c3ccco3)[nH]n2)CC1 (centres undefined)	PRMT1 FP inh 83 | PRMT1 inh conf inactive
C=CCC(NC(=O)N(C)C)(C(C)=O)C(=O)OC (centres undefined)	none (no result: GSTO1 inh, Apaf1 inhib, PAD4 FP inh)
COc1ccccc1NC(=O)C(C)OC(=O)c1cccc(-n2cnnn2)c1 (centres undefined)	none
C/C=C/c1cccc(-c2nc(C(=O)NC3Cc4ccccc4C3)cc3c2[C@@H](CCO)N(C(C)=O)C3)c1	none (no result: GSTO1 inh, Apaf1 inhib, PAD4 FP inh)
COc1cccc(C=Nc2ccc(N3CCOCC3)cc2)c1O	none
COc1ccc(CN2C(=O)CSCC2(C)C(=O)Nc2ccc3c(c2)OCCO3)cc1 (centres undefined)	none (no result: GSTO1 inh, Apaf1 inhib, PAD4 FP inh)
O=C(c1ccco1)N(Cc1ccccc1)Cc1ccccn1	none
Cc1cc(Br)cn2c(Cc3ccccc3C(F)(F)F)c(-c3ccco3)nc12	PRMT1 FP inh 40 (no result: GSTO1 inh, Apaf1 inhib, PAD4 FP inh) | PRMT1 inh conf 23
Nc1c(C(=O)N2CCOCC2)sc2nc(N3CCOCC3)c3c(c12)CCCC3	PRMT1 FP inh 34 | PRMT1 inh conf inactive
CCN(CC)C(=O)[C@H]1CC(CC(=O)NCc2ccco2)C(=O)N2CCc3c([nH]c4ccc(OC)cc34)[C@]12C (some centres undefined)	none (no result: GSTO1 inh)
O=C(CN1C(=O)/C(=C/c2ccco2)SC1=S)NC1CCS(=O)(=O)C1 (centres undefined)	PRMT1 FP inh 44 | PRMT1 inh conf 24
COc1ccc(NC(=O)c2cccc(-c3ccc(O)cc3)c2)cn1	PRMT1 FP inh 41 | PRMT1 inh conf inactive
Cc1cc(O)cc2c1C(=O)/C(=C/c1ccco1)O2	PRMT1 FP inh 28 | PRMT1 inh conf inactive
O=C1C=CC(=O)N1Cc1ccncc1	none (no result: GSTO1 inh, Apaf1 inhib, PAD4 FP inh)
Cc1cccc(NCCC(=O)c2ccc([N+](=O)[O-])cc2)c1C	PRMT1 FP inh 50 | PRMT1 inh conf 66
N=C1/C(=C\c2coc3ccccc3c2=O)C(=O)N=C2SC=CN12	PRMT1 FP inh 36 | PRMT1 inh conf 32
CC(C)(C)c1nnc(SCC(=O)c2ccccc2)n(N)c1=O	PRMT1 FP inh 75 | PRMT1 inh conf 57
CCn1c(SCC(=O)Nc2ccc(S(=O)(=O)Nc3cc(C)nc(C)n3)cc2)nc2sc(C)c(C)c2c1=O	none (no result: GSTO1 inh, Apaf1 inhib, PAD4 FP inh)
Cc1cccc(C)c1NC(=O)C1C(c2ccccc2)=Nc2ccccc2N1C(=O)c1cnccn1 (centres undefined)	none (no result: GSTO1 inh, Apaf1 inhib, PAD4 FP inh)
CC(=O)NC(c1ccc(F)c(F)c1)c1nc(-c2cnc3ccccc3c2)cs1 (centres undefined)	PRMT1 FP inh 32 (no result: GSTO1 inh, Apaf1 inhib, PAD4 FP inh) | PRMT1 inh conf inactive
CCCOc1ccc(Oc2ccc(S(=O)(=O)N3CCN(C)CC3)cn2)cc1	none
O=C1CC(N2CCCN(C3CC(=O)N(c4ccc(F)cc4)C3=O)CC2)C(=O)N1c1ccc(F)cc1 (centres undefined)	PRMT1 FP inh 78 | PRMT1 inh conf inactive
COc1ccc(OC)c(S(=O)(=O)Nc2ccccc2C)c1	none
Cc1cc(N)c(NC2=CC(=O)CC(C)(C)C2)cc1C	PRMT1 FP inh 27 | PRMT1 inh conf inactive
CCCCc1c(O)nc(SCC(=O)NC(C)(C)C)n(-c2ccccc2C)c1=O	PRMT1 FP inh 27 | PRMT1 inh conf inactive
CN1C(=O)c2cc(NC(=O)Nc3ccccc3F)ccc2OC[C@H]2O[C@@H](CC(=O)NCc3ccc(-c4ccccc4)cc3)CC[C@@H]21	none (no result: GSTO1 inh, Apaf1 inhib, PAD4 FP inh)
CC(=O)NC(c1ccc(F)c(F)c1)c1nc(-c2cccc(F)c2)cs1 (centres undefined)	none (no result: GSTO1 inh, Apaf1 inhib, PAD4 FP inh)
COc1cccc(-n2c(-c3ccc4[nH]c(C)c(C)c4c3)n[nH]c2=S)c1	PRMT1 FP inh 26 | PRMT1 inh conf inactive
CC1=C(C(=O)OCC2CCCO2)C(c2ccc(Cl)cc2)NC(=O)N1 (centres undefined)	none
Cc1c(O)nc(SCC(=O)Nc2ccc3c4c(cccc24)CC3)n(-c2ccccc2)c1=O	PRMT1 FP inh 29 | PRMT1 inh conf 23
Cc1ccc(/C=C/C(=O)Nc2ccc(Oc3ccccc3)cc2)o1	none (no result: Apaf1 inhib)
CCCCCCCCN1C(=O)[C@@H](CC(=O)NCCCN2CCCC2=O)C[C@@]2(C(=O)OC)C1=C[C@H](C(C)C)O[C@@H]2C1CC1	none (no result: GSTO1 inh, Apaf1 inhib, PAD4 FP inh)
CCOC(=O)[C@@H](NC(=O)[C@@H]1CC=C[C@@H]2CCN(Cc3ccc(Cl)cc3)C(=O)[C@@H]21)C(C)C	none (no result: GSTO1 inh, Apaf1 inhib, PAD4 FP inh)
CCC(C)[C@H](NC(=O)[C@@H]1Cc2c([nH]c3ccccc23)C2c3ccccc3C(=O)N21)C(=O)NCC1CCCO1 (some centres undefined)	none
Cc1ccc(CNC(=O)CSc2c3c(nc4cc(Cl)ccc24)CCCC3)o1	PRMT1 FP inh 60 | PRMT1 inh conf inactive
COc1ncc(-c2ccc(N3C(c4ccc([N+](=O)[O-])cc4)=Cc4ccccc4C3CC(C)=O)cc2)cn1 (centres undefined)	none (no result: GSTO1 inh, Apaf1 inhib, PAD4 FP inh)
CC12CCC(C(=O)N(CCCCN3CCN(Cc4ccccc4)CC3)C1=O)C2(C)C (centres undefined)	none
O=c1c(-c2cccc3ccccc23)[n+]([O-])c2ccccc2n1O	PRMT1 FP inh 25 | PRMT1 inh conf inactive
O=C(N/N=C/c1cccc([N+](=O)[O-])c1)c1ccccc1-n1cccc1	none
O=C1CC2c3cc(-c4cc5ccccc5o4)ccc3CCN2C(=O)CN1Cc1ccccc1 (centres undefined)	none (no result: GSTO1 inh, Apaf1 inhib, PAD4 FP inh)
COCCN(C(=O)CCCc1nc2ccccc2s1)c1c(N)n(CC(C)C)c(=O)[nH]c1=O	PRMT1 FP inh 36 (no result: GSTO1 inh) | PRMT1 inh conf 27
O=C(CCN1CCc2ccccc2CC1)c1ccc2c(c1)OCCO2	PRMT1 FP inh 40 | PRMT1 inh conf 29
O=c1c2ccccc2nnn1CSc1nc2ccccc2c(=O)n1CCCO	PRMT1 FP inh 25 | PRMT1 inh conf inactive
Cc1ccc(-n2ccnc(SCC(=O)NC3CCCCC3)c2=O)cc1F	PRMT1 FP inh 26 | PRMT1 inh conf inactive
C=C(C)c1cccc(C(C)(C)NC(=O)Nc2ccc(OC)nc2)c1	PRMT1 FP inh 25 | PRMT1 inh conf inactive
CC1CCc2[nH]c3ccc(C(=O)N4CCCC(C(F)(F)F)C4)cc3c2C1 (centres undefined)	none
O=C(O)CCCC(=O)Nc1ccc(OCc2nc3ccccc3s2)cc1	PRMT1 FP inh 26 | PRMT1 inh conf inactive
COc1ccc(NC(=O)/C=C/c2ccc(C)o2)cc1S(=O)(=O)N1CCOCC1	PRMT1 FP inh 45 | PRMT1 inh conf 30
